Activity calls are given as the source filed them. The calls are words filed in the database; no cut-off is given here.
Assays:
[1] = biological target: Proteasome Macropain subunit (Homo sapiens) (UniProt P49721); assay: Binding affinity to human 20S constitutive proteasome beta 2 subunit assessed as half-life using fluorogenic peptide Ac-WLR-AMC as substrate in presence of PA28alpha by fluorescence based microplate reader assay
Plasmodium falciparum [2] = assay: Inhibition of proteasome in Plasmodium falciparum trophozoite stage transfected with GFP-DD assessed as reduction in GFP-DD fusion protein degradation at 0.02 to 0.5 uM incubated for 3 hrs in absence of Shield-1 by Western blot analysis; details: dose 0.02-0.5 µM
Method in brief: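 GFP-DD reporter parasites were held in Shield-1 for 24 h, washed out, then treated as trophozoites (5% hematocrit, 5% parasitemia) with compound for 3 h at 37°C. […] Representative of four independent experiments.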

Plasmodium falciparum [3] = assay: Antiplasmodial activity against sorbitol synchronized ring stage Plasmodium falciparum 3D7 assessed as reduction in parasitemia incubated for 72 hrs by Syto-61 staining dye based flow cytometry analysis; format: functional; details: read-out: LD50 (the source's name)
Method in brief: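 Sorbitol-treated ring-stage parasites in O+ human erythrocytes were incubated with compound for 72 h, and viability was read in the second cycle. Read-out was Syto-61 (2 µM) flow cytometry of parasitemia, normalized to untreated and 2 µM DHA-killed controls. Mean ± SEM of three independent experiments.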

[4] = tested on: Plasmodium falciparum 3D7; assay: Inhibition of 20S proteasome beta 2 subunit in bortezomib-resistant Plasmodium falciparum 3D7 assessed as inhibition of BMV037 probe labeling at 1 to 10 uM incubated for 1 hr by SDS-PAGE analysis; details: dose 1-10 µM
[5] = biological target: T1, Proteasome Macropain subunit MB1 (Homo sapiens, UniProt P28074); assay: Inhibition of human 20S constitutive proteasome beta 5 subunit chymotrypsin-like activity using fluorogenic peptide Ac-WLA-AMC as substrate in presence of PA28alpha incubated for 1 to 2 hrs by fluorescence microplate reader assay
T1 sequence (P28074 whole entry): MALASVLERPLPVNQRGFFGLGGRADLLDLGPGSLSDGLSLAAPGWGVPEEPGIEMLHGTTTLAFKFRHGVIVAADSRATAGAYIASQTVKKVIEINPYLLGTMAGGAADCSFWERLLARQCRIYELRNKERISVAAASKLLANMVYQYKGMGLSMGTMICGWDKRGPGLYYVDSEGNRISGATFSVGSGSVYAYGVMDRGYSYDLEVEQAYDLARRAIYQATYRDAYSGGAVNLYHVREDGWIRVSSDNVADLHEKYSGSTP

[6] = biological target: T2, Proteasome component C5 (Homo sapiens) (UniProt P20618); assay: Inhibition of human 20S constitutive proteasome beta 1 subunit assessed as inhibition of BMV037 probe labeling at 1 to 10 uM incubated for 1 hr by SDS-PAGE analysis; details: dose 1-10 µM
T2 sequence (whole entry): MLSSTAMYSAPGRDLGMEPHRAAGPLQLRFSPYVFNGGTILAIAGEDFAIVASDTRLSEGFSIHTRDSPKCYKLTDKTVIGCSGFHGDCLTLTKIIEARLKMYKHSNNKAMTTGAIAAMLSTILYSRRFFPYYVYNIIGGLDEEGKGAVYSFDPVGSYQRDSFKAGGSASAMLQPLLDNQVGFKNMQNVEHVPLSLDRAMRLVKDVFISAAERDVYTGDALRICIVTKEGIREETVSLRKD
Method in brief: (§1)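 Purified human constitutive 20S (20 nM) was treated with compound at 37°C for 1 h, then labelled with 10 µM BMV037 at 37°C for 2 h. Samples were run on 10% Bis-Tris gel with MOPS buffer, and active subunits were detected by Cy5 fluorescence scan.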

[7] = Binding affinity to Plasmodium falciparum 20S proteasome beta 5 subunit assessed as equilibrium constant using fluorogenic peptide Ac-WLA-AMC as substrate in presence of PA28alpha by fluorescence based microplate reader assay
Plasmodium falciparum [8] = assay: Synergistic antiplasmodial activity against DHA-resistant and sorbitol synchronized ring stage forms of Plasmodium falciparum Cam3.II^R539T expressing K13 mutant assessed as reduction in parasitemia incubated for 3 hrs in presence of DHA by pulse exposure based Syto-61 staining dye based flow cytometry analysis; format: functional, organism-based
[9] = biological target: T3, Proteasome Macropain subunit MB1 (Homo sapiens) (UniProt P28074); assay: Binding affinity to human 20S constitutive proteasome beta 5 subunit assessed as half-life using fluorogenic peptide Ac-WLA-AMC as substrate in presence of PA28alpha by fluorescence based microplate reader assay
T3 sequence (whole entry): T1 sequence (P28074 whole entry)

[10] = biological target: T3, Proteasome Macropain subunit MB1 (Homo sapiens); assay: Inhibition of human 20S constitutive proteasome beta 5 subunit assessed as inhibition of BMV037 probe labeling at 1 to 10 uM incubated for 1 hr by SDS-PAGE analysis; details: dose 1-10 µM; method in brief: as §1
[11] = biological target: T1, Proteasome Macropain subunit MB1; assay: Binding affinity to human 20S constitutive proteasome beta 5 subunit assessed as equilibrium constant using fluorogenic peptide Ac-WLA-AMC as substrate in presence of PA28alpha by fluorescence based microplate reader assay
Plasmodium falciparum [12] = assay: Binding affinity to Plasmodium falciparum 20S proteasome beta 5 subunit assessed as half-life using fluorogenic peptide Ac-WLA-AMC as substrate in presence of PA28alpha by fluorescence based microplate reader assay
[13] = biological target: T4, Proteasome subunit beta type-9 (Homo sapiens) (UniProt P28065); assay: Inhibition of human 20S immunoproteasome beta 1 subunit assessed as inhibition of BMV037 probe labeling at 1 to 10 uM incubated for 1 hr by SDS-PAGE analysis; details: dose 1-10 µM
T4 sequence (whole entry): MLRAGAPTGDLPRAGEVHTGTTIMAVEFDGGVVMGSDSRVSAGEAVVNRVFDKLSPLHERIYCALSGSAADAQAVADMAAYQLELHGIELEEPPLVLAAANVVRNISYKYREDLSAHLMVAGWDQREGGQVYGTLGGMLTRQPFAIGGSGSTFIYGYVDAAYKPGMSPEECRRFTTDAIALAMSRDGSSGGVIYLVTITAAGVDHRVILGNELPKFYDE
Method in brief: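 Purified human immuno-20S (20 nM) was incubated with compound at 37°C for 1 h, then labelled with 10 µM BMV037 at 37°C for 2 h. Samples were run on 4-12% Bis-Tris gel with MES buffer, and active subunits were visualised by Cy5 fluorescence.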

[14] = tested on: Plasmodium falciparum 3D7; assay: Inhibition of 20S proteasome beta 2 subunit from bortezomib resistant Plasmodium falciparum 3D7 trophozoite infected erythrocytes assessed as inhibition of BMV037 probe labeling at 1 to 10 uM incubated for 1 hr by SDS-PAGE analysis; details: dose 1-10 µM
[15] = Binding affinity to Plasmodium falciparum 20S proteasome beta 2 subunit assessed as equilibrium constant using fluorogenic peptide Ac-WLR-AMC as substrate in presence of PA28alpha by fluorescence based microplate reader assay
[16] = biological target: T3, Proteasome Macropain subunit MB1 (Homo sapiens); assay: Inhibition of human 20S constitutive proteasome beta 5 subunit assessed as inhibition of BMV037 probe labeling at 1 uM incubated for 1 hr by SDS-PAGE analysis; method in brief: as §1
[17] = biological target: T2, Proteasome component C5 (Homo sapiens); assay: Inhibition of human 20S constitutive proteasome beta 1 subunit assessed as inhibition of BMV037 probe labeling at 1 uM incubated for 1 hr by SDS-PAGE analysis; method in brief: as §1
[18] = tested on: Plasmodium falciparum 3D7; assay: Inhibition of 20S proteasome beta 5 subunit from bortezomib resistant Plasmodium falciparum 3D7 trophozoite infected erythrocytes assessed as inhibition of BMV037 probe labeling at 1 to 10 uM incubated for 1 hr by SDS-PAGE analysis; details: dose 1-10 µM
[19] = biological target: T3, Proteasome Macropain subunit MB1 (Homo sapiens); assay: Inhibition of human 20S constitutive proteasome beta 5 subunit assessed as inhibition of BMV037 probe labeling at 10 uM incubated for 1 hr by SDS-PAGE analysis; method in brief: as §1

Proteasome Macropain subunit (Homo sapiens), sequence (P49721 whole entry, the tested form may be a part): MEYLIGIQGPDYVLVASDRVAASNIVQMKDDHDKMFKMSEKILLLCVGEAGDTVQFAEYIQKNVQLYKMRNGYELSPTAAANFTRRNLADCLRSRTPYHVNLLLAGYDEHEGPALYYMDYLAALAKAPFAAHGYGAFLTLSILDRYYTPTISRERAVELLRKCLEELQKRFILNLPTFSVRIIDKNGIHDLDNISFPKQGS

| Compound | T1/2 [1] | inhibition (Plasmodium falciparum [2]) | LC50 (Plasmodium falciparum [3]) | inhibition [4] | IC50 [5] | inhibition [6] | Ki [7] | Activity (Plasmodium falciparum [8]) | T1/2 [9] | inhibition [10] | Ki [11] | T1/2 (Plasmodium falciparum [12]) | inhibition [13] | inhibition [14] | Ki [15] | inhibition [16] | inhibition [17] | inhibition [18] | inhibition [19] |
| --- | --- | --- | --- | --- | --- | --- | --- | --- | --- | --- | --- | --- | --- | --- | --- | --- | --- | --- | --- |
| CC(C)C[C@H](NC(=O)[C@H](Cc1ccccc1)NC(=O)Cc1ccc(O)cc1)B(O)O | 2 min | Active | 61 nM | Active | 1.4 nM | Active | 4.3 nM | Active | 1.77 h | Active | 0.13 nM | 1.08 h | Active | Active | 6.4 nM |  |  |  |  |
| Cc1ccc(S(=O)(=O)N[C@@H](CC(=O)NCC(C)(C)C)C(=O)N[C@@H](Cc2ccccc2)C(=O)N[C@@H](CC(C)C)B(O)O)cc1 |  |  | 65 nM | Active | 9 nM | Active |  |  |  | Active |  |  | Active | Active |  | inactive | inactive | Active |  |
| CC(=O)N1CCC[C@@H]1C(=O)N[C@@H](C)C(=O)N[C@@H](Cc1ccccc1)B(O)O |  |  | 120 nM |  | 220 nM |  |  | Active |  |  |  |  |  |  |  |  |  | Active | inactive |

— ChEMBL document CHEMBL4680111, “Target Validation and Identification of Novel Boronate Inhibitors of the Plasmodium falciparum Proteasome” (J Med Chem, 2018)
